For experiment [1], the system named is HeLa. Kind of experiment: Antiproliferative activity against human HeLa cells after 48 hrs by MTT assay. In kind it is functional. The method in brief:
(§1)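 MTT assay: cells attached 4–6 h at 37 °C, 5% CO2, then exposed 48 h to graded concentrations from DMSO stocks; 5 mg/mL MTT added for 4 h, formazan dissolved in DMSO, absorbance at 490 nm. GI50 from log plot of percent of control versus concentration; mean of three independent experiments.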
For orientation: Tetrazolium dyes change colour on reduction, which living cells bring about.

Experiment [2] concerns A549. Kind of experiment: Antiproliferative activity against human A549 cells after 48 hrs by MTT assay. The class given is functional. The method in brief: as §1
For experiment [3], the system named is HepG2. The experiment can be described thus: Antiproliferative activity against human HepG2 cells after 48 hrs by MTT assay. In kind it is functional. The method in brief: as §1
The test system of experiment [4] is LoVo. The experiment can be described thus: Antiproliferative activity against human LoVo cells after 48 hrs by MTT assay. In kind it is functional. The method in brief: as §1
In experiment [5] the target is T1, Aurora kinase A (Homo sapiens, UniProt O14965).
T1 sequence (O14965 whole entry): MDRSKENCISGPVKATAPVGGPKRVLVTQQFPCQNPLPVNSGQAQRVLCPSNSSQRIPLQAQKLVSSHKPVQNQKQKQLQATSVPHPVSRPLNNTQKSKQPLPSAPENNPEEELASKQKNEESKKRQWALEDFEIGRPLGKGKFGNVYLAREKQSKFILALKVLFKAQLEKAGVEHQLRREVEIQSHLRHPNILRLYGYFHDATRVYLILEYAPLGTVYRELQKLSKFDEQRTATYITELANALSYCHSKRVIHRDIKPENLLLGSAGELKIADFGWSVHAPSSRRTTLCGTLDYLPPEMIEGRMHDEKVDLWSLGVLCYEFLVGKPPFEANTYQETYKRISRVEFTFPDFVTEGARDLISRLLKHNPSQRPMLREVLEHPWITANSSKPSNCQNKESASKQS
The experiment can be described thus: Inhibition of Aurora A (unknown origin) using kemptide acetate salt as substrate after 30 mins by kinase-Glo luminescence method. A general note: Kinase-Glo measures the ATP left after a reaction by luminescence.

Experiment [6] deals with Aurora kinase B (Homo sapiens, UniProt Q96GD4). Kind of experiment: Inhibition of Aurora B (unknown origin) using kemptide acetate salt as substrate after 30 mins by kinase-Glo luminescence method.
Sequence of Aurora kinase B (Q96GD4 whole entry): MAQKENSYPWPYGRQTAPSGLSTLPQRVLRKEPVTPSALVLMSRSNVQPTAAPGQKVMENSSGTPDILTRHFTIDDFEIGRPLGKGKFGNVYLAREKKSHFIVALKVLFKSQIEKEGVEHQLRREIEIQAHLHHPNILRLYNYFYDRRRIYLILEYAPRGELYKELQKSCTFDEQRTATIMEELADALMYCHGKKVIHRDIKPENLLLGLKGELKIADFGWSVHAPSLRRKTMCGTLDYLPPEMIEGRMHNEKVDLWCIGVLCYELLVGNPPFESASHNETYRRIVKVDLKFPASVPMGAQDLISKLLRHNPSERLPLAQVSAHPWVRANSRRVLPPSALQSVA
In experiment [7] the test system is HeLa. Kind of experiment: Induction of microtubule disruption in human HeLa cells at 1 uM after 24 hrs by DAPI staining based immunofluorescence microscopic analysis. In kind it is functional, cell-based. In a few lines: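 HeLa cells on coverslips treated 24 h (0.1 or 1 μM; DMSO control); fixed in 4% paraformaldehyde, permeabilised in 0.1% Triton X-100 with 2% BSA, anti-α-tubulin overnight at 4 °C, FITC secondary 2 h room temperature, DAPI for DNA; confocal imaging.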

In experiment [8] the test system is HeLa. Kind of experiment: Cell cycle arrest in human HeLa cells assessed as accumulation at G1 phase at 5 uM after 12 hrs by propidium iodide staining-based flow cytometric analysis (reference value: 70.68%). The class given is functional. The method in brief: (§2)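 HeLa cells exposed 12 h to 1 or 5 μM compound diluted from DMSO (DMSO control), fixed, stained with propidium iodide; DNA content measured by flow cytometry and G1, S, G2/M fractions calculated from the DNA histogram.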

Experiment [9] relates to HeLa. Kind of experiment: Cell cycle arrest in human HeLa cells assessed as accumulation at S phase at 5 uM after 12 hrs by propidium iodide staining-based flow cytometric analysis (reference value: 5.74%). In kind it is functional. In a few lines: as §2
A general note: Flow cytometry measures light scatter and fluorescence of single cells or particles in a stream.

Experiment [10] deals with HeLa. Kind of experiment: Cell cycle arrest in human HeLa cells assessed as accumulation at G2/M phase at 5 uM after 12 hrs by propidium iodide staining-based flow cytometric analysis (reference value: 23.57%). The class given is functional. In a few lines: as §2
The test system of experiment [11] is HeLa. Kind of experiment: Cell cycle arrest in human HeLa cells assessed as decrease in cyclin B1 protein expression at 5 uM after 12 hrs by Western blot analysis. In kind it is functional, cell-based. The method in brief:
(§3)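 HeLa cells treated 12 h (0.1, 1, 5 μM for apoptosis proteins); lysed in Tris pH 7.5/NP-40/SDS buffer with protease inhibitors, equal protein on 10% SDS-PAGE, PVDF, 5% BSA block, primary antibodies overnight at 4 °C, β-actin loading control; mean ± SD.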

The subject of experiment [12] is HeLa. Kind of experiment: Cell cycle arrest in human HeLa cells assessed as decrease in cdc2 protein expression at 5 uM after 12 hrs by Western blot analysis. In kind it is functional, cell-based. The method in brief: as §3

In ChEMBL document CHEMBL4308900, “Synthesis and identification of 2,4-bisanilinopyrimidines bearing 2,2,6,6-tetramethylpiperidine-N-oxyl as potential Aurora A inhibitors” (Bioorg Med Chem, 2019) one finds GI50, IC50 and Activity data, which are given here for 18 compounds.

Calls of active or inactive are those of the source. The rule behind the calls is not given here.

The GI50 is the concentration at which growth is held to half of that of the control. With `CC1(C)CC(NC(=O)c2ccc(Nc3nc(Nc4ccc(C(=O)O)cc4)ncc3[N+](=O)[O-])cc2)CC(C)(C)N1[O]`, the GI50 in [1] turned out to be 27.3 µM; in experiment [2], 29.6 µM; in experiment [3], 11.8 µM; in experiment [4], 27.4 µM.
One may read the IC50 as the concentration that inhibits the measured activity by half. In the case of `CC1(C)CC(NC(=O)c2ccc(Nc3ncc([N+](=O)[O-])c(Nc4ccccc4O)n3)cc2)CC(C)(C)N1[O]`, the GI50 in experiment [1] turned out to be 13.9 µM; in experiment [2] (A549, 48 h), 11.2 µM; in [3] (HepG2, 48 h) it was 3.7 µM; in experiment [4], 28.3 µM. The IC50 came out at 0.0085 µM in [5] and 0.0113 µM in [6].
With `CC1(C)CC(NC(=O)c2ccc(Nc3ncc(Br)c(Nc4ccccc4Cl)n3)cc2)CC(C)(C)N1[O]`, the GI50 came to 9.6 µM in [1]; 3.8 µM in experiment [2] (A549, 48 h); 2.1 µM in experiment [3] (HepG2, 48 h); 3.2 µM in experiment [4]. The IC50 amounted to 0.00046 µM in [5] and 0.00267 µM in experiment [6].
For the compound `CC1(C)CC(NC(=O)c2ccc(Nc3ncc(Cl)c(Nc4ccccc4Cl)n3)cc2)CC(C)(C)N1[O]`, the GI50 in [1] came out at 10.2 µM; in experiment [2] (A549, 48 h), 3.6 µM; in experiment [3] (HepG2, 48 h) it was 1.6 µM; in experiment [4] it was 3.2 µM. Further, the IC50 in [5] came to 0.00019 µM; in experiment [6], 0.00029 µM.
For `Cc1cc(Nc2cc(N3CCN(C)CC3)nc(Sc3ccc(NC(=O)C4CC4)cc3)n2)n[nH]1`, the GI50 in experiment [1] came out at 46.2 µM; in experiment [2], 35.8 µM; in experiment [3], 53.3 µM; in experiment [4], 45.3 µM. Besides, in [7], the result was inactive. Further, the Activity in experiment [8] worked out at 34.4%; in experiment [9] it was 26.6%; in experiment [10] it was 39%. Besides, the result in experiment [11] and in experiment [12] was Active.
Consider `CC1(C)CC(NC(=O)c2ccc(Nc3ncc([N+](=O)[O-])c(Nc4cccc(Cl)c4)n3)cc2)CC(C)(C)N1[O]`, for which the GI50 in experiment [1] was determined as 43.2 µM; in [2] (A549, 48 h), 31.3 µM; in [3] (HepG2, 48 h), 42.1 µM; in experiment [4] it was 67.8 µM. In addition, the IC50 stood at 0.00062 µM in [5] and 0.0195 µM in [6].
`CC1(C)CC(NC(=O)c2ccc(Nc3ncc([N+](=O)[O-])c(Nc4cccc(O)c4)n3)cc2)CC(C)(C)N1[O]`: the GI50 in [1] was found to be 36.5 µM; in [2] (A549, 48 h) it was 13.2 µM; in experiment [3] (HepG2, 48 h), 21.7 µM; in experiment [4] it was 39.6 µM. Further, the IC50 in experiment [5] was determined as 0.00014 µM; in experiment [6], 0.0035 µM.
Consider `CC1(C)CC(NC(=O)c2ccc(Nc3nc(Nc4ccc(C(=O)O)cc4)ncc3Cl)cc2)CC(C)(C)N1[O]`, for which the GI50 in experiment [1] was 56.5 µM; in experiment [2] it was over 100 µM; in [3], 48.2 µM; in experiment [4] it was 56.6 µM.
In the same order, the values of `CC1(C)CC(NC(=O)c2ccc(Nc3nc(Nc4ccc(C(=O)O)cc4)ncc3Br)cc2)CC(C)(C)N1[O]` are over 100 µM, over 100 µM, 35.8 µM and over 100 µM.
As for `CC1(C)CC(NC(=O)c2ccc(Nc3ncc([N+](=O)[O-])c(Nc4ccccc4Cl)n3)cc2)CC(C)(C)N1[O]`, the GI50 in experiment [1] was 53.1 µM; in [2] (A549, 48 h), 2.8 µM; in experiment [3] (HepG2, 48 h), 3.7 µM; in experiment [4], 35.2 µM. The IC50 in experiment [5] came to 0.00186 µM; in experiment [6], 0.00329 µM.
On to `CC1(C)CC(NC(=O)c2ccc(Nc3ncc([N+](=O)[O-])c(Nc4ccc(C(=O)Nc5ccc(Cl)cc5)cc4)n3)cc2)CC(C)(C)N1[O]`, for which the GI50 was 53 µM in experiment [1]; 17.2 µM in experiment [2] (A549, 48 h); 24.1 µM in experiment [3] (HepG2, 48 h); 46.3 µM in experiment [4]. Also, the IC50 in experiment [5] turned out to be 0.02 µM; in experiment [6], 0.00067 µM.
For the compound `CC1(C)CC(NC(=O)c2ccc(Nc3ncc(F)c(Nc4ccccc4Cl)n3)cc2)CC(C)(C)N1[O]`, the concentration for 50% growth inhibition (GI50) in experiment [1] turned out to be 8.4 µM; in experiment [2] (A549, 48 h), 2.3 µM; in [3] (HepG2, 48 h), 1.2 µM; in experiment [4], 2.7 µM. Besides, the half-maximal inhibitory concentration (IC50) in experiment [5] is 0.00018 µM; in experiment [6], 0.00111 µM.
With `CC1(C)CC(NC(=O)c2ccc(Nc3ncc([N+](=O)[O-])c(Nc4ccc(O)cc4)n3)cc2)CC(C)(C)N1[O]`, the GI50 in [1] stood at 34.3 µM; in experiment [2] (A549, 48 h), 14.3 µM; in experiment [3] (HepG2, 48 h), 21.5 µM; in experiment [4] it was 43.8 µM. In addition, the IC50 is 0.00059 µM in experiment [5] and 0.0035 µM in experiment [6].
As to `CC1(C)CC(NC(=O)c2ccc(Nc3ncc([N+](=O)[O-])c(Nc4ccc(C(=O)Nc5cccc(Cl)c5)cc4)n3)cc2)CC(C)(C)N1[O]`, the GI50 amounted to 49.5 µM in [1]; 14.2 µM in [2] (A549, 48 h); 12.5 µM in experiment [3] (HepG2, 48 h); 39.6 µM in experiment [4]. The IC50 was determined as 0.00011 µM in [5] and 0.027 µM in experiment [6].
In the case of `CC1(C)CC(NC(=O)c2ccc(Nc3nc(Nc4ccc(C(=O)O)cc4)ncc3F)cc2)CC(C)(C)N1[O]`, the 50% growth inhibitory concentration (GI50) was 21.3 µM in [1], 18.5 µM in [2], 26.8 µM in [3] and 65.3 µM in experiment [4].
Turning to `CC1(C)CC(NC(=O)c2ccc(Nc3ncc([N+](=O)[O-])c(Nc4ccc(Cl)cc4)n3)cc2)CC(C)(C)N1[O]`, the GI50 in experiment [1] was found to be 33.3 µM; in experiment [2] (A549, 48 h), 5.6 µM; in [3] (HepG2, 48 h), 13 µM; in [4], 27.8 µM. Besides, the IC50 in experiment [5] came out at 0.00161 µM; in experiment [6] it was 0.00034 µM.
As for `CC1(C)CC(NC(=O)c2ccc(Nc3ncc([N+](=O)[O-])c(Nc4ccc(C(=O)Nc5ccccc5Cl)cc4)n3)cc2)CC(C)(C)N1[O]`, the GI50 came out at 23.2 µM in [1]; 2.5 µM in [2] (A549, 48 h); 3.4 µM in [3] (HepG2, 48 h); 28.5 µM in experiment [4]. The IC50 in experiment [5] stood at 0.00548 µM; in [6] it was 0.00307 µM.
Regarding `CN1CCC(NC(=O)c2ccc(Nc3ncc(F)c(Nc4ccc(C(=O)Nc5ccccc5Cl)cc4)n3)cc2)CC1`, the concentration for 50% growth inhibition (GI50) in [1] stood at 11.3 µM; in experiment [2] (A549, 48 h) it was 8.9 µM; in [3] (HepG2, 48 h), 13.4 µM; in [4], 12.4 µM. The IC50 was found to be 0.00228 µM in [5] and 0.0491 µM in [6].
